The record followed here is ChEMBL document CHEMBL4152264, “Design, synthesis, antiproliferative activity and docking studies of quinazoline derivatives bearing 2,3-dihydro-indole or 1,2,3,4-tetrahydroquinoline as potential EGFR inhibitors” (Eur J Med Chem, 2018).

The subject of the first series is A549. The series can be described thus: Antiproliferative activity against human A549 cells after 72 hrs by MTT assay. Format: functional, cell-based. To be noted: A549, 72 h.
In general, IC50 refers to the concentration that inhibits the measured activity by half. Lower therefore signals greater potency. `O=C(/C=C/CN1CCC(CO)CC1)Nc1cc2c(N3CCc4ccccc43)ncnc2cc1O[C@@H]1CCOC1` yielded a 50% inhibitory concentration (IC50) of 3.67 µM. This counts as single-digit micromolar.

`CCN(CC)C/C=C/C(=O)Nc1cc2c(N3CCc4ccccc43)ncnc2cc1O[C@@H]1CCOC1` returned an IC50 of 5.22 µM.

For `COc1cc2ncnc(N3CCCc4ccccc43)c2cc1NC(=O)/C=C/C(C)C`, the IC50 was determined as 3.45 µM.

In turn, `C/C=C/C(=O)Nc1cc2c(N3CCc4ccccc43)ncnc2cc1OC` registered an IC50 of 8.29 µM. This IC50 lies about 2.4-fold higher than the previous one.

For the compound `CC/C=C/C(=O)Nc1cc2c(N3CCCc4ccccc43)ncnc2cc1O[C@@H]1CCOC1`, half-maximal inhibition (IC50) was put at 14.1 µM.

In turn, `CCN(CC)C/C=C/C(=O)Nc1cc2c(N3CCc4ccccc43)ncnc2cc1OC` returned a half-inhibitory concentration (IC50) of 1.69 µM.

The compound `CN(C)C/C=C/C(=O)Nc1cc2c(N3CCCc4ccccc43)ncnc2cc1O[C@@H]1CCOC1` had an IC50 of 2.32 µM.

In turn, `CCN(CC)C/C=C/C(=O)Nc1cc2c(N3CCCc4ccccc43)ncnc2cc1O[C@@H]1CCOC1` showed a half-maximal inhibitory concentration (IC50) of 5.65 µM.

Turning to `COc1cc2ncnc(N3CCCc4ccccc43)c2cc1NC(=O)/C=C/CN1CCC(CO)CC1`, the IC50 was found to be 6.97 µM.

The compound `O=C(/C=C/CN1CCCCC1)Nc1cc2c(N3CCc4ccccc43)ncnc2cc1O[C@@H]1CCOC1` had an IC50 of 4.66 µM.

Compound `O=C(/C=C/CN1CCCC1)Nc1cc2c(N3CCCc4ccccc43)ncnc2cc1O[C@@H]1CCOC1` registered a half-maximal inhibitory concentration (IC50) of 6.51 µM.

As to `CCN(CC)C/C=C/C(=O)Nc1cc2c(N3CCCc4ccccc43)ncnc2cc1OC`, the half-inhibitory concentration (IC50) was 6.41 µM.

On to `COc1cc2ncnc(N3CCCc4ccccc43)c2cc1NC(=O)/C=C/CN1CCCC1`, for which half-maximal inhibition (IC50) was put at 2.23 µM.

Consider `CN1CCN(C/C=C/C(=O)Nc2cc3c(N4CCCc5ccccc54)ncnc3cc2O[C@@H]2CCOC2)CC1`, for which the midpoint of inhibition, the IC50, lay at 5.87 µM. This IC50 lies about 2.6-fold higher than the previous one.

Compound `COc1cc2ncnc(N3CCc4ccccc43)c2cc1NC(=O)/C=C/CN1CCOCC1` registered a concentration for half-maximal inhibition (IC50) of 9.25 µM.

In turn, `COc1cc2ncnc(N3CCCc4ccccc43)c2cc1NC(=O)/C=C/CN1CCCCC1` came in with an IC50 of 2.88 µM.

In turn, `O=C(/C=C/CN1CCC(CO)CC1)Nc1cc2c(N3CCCc4ccccc43)ncnc2cc1O[C@@H]1CCOC1` registered a 50% inhibitory concentration (IC50) of 5.3 µM. This IC50 lies about 1.8-fold higher than the previous one.

Tested on in the next series: not listed separately
The experiment in a line: Solubility of the compound in water. Type of series: physicochemical. To be noted: buffer.
Turning to `COc1cc2ncnc(N3CCCc4ccccc43)c2cc1NC(=O)/C=C/C(C)C`, the solubility entry is “Insoluble”.

Consider `C/C=C/C(=O)Nc1cc2c(N3CCc4ccccc43)ncnc2cc1OC`, for which the solubility result is “Insoluble”.

With `CC/C=C/C(=O)Nc1cc2c(N3CCCc4ccccc43)ncnc2cc1O[C@@H]1CCOC1`, the solubility entry is on record as “Insoluble”.

Another series concerns MCF7. The experiment in a line: Antiproliferative activity against human MCF7 cells after 72 hrs by MTT assay. Type of series: functional, cell-based. Conditions: MCF7, 72 h.
As for `O=C(/C=C/CN1CCC(CO)CC1)Nc1cc2c(N3CCc4ccccc43)ncnc2cc1O[C@@H]1CCOC1`, the midpoint of inhibition, the IC50, lay at 4.69 µM.

In turn, `CCN(CC)C/C=C/C(=O)Nc1cc2c(N3CCc4ccccc43)ncnc2cc1O[C@@H]1CCOC1` gave an IC50 of 4.98 µM.

With `COc1cc2ncnc(N3CCCc4ccccc43)c2cc1NC(=O)/C=C/C(C)C`, 4.29 µM corresponded to half-maximal inhibition (IC50).

Regarding `C/C=C/C(=O)Nc1cc2c(N3CCc4ccccc43)ncnc2cc1OC`, the IC50 was determined as 4.03 µM.

`CC/C=C/C(=O)Nc1cc2c(N3CCCc4ccccc43)ncnc2cc1O[C@@H]1CCOC1` returned an IC50 of 14.4 µM.

The compound `CCN(CC)C/C=C/C(=O)Nc1cc2c(N3CCc4ccccc43)ncnc2cc1OC` had a 50% inhibitory concentration (IC50) of 1.99 µM.

In the case of `CN(C)C/C=C/C(=O)Nc1cc2c(N3CCCc4ccccc43)ncnc2cc1O[C@@H]1CCOC1`, the IC50 turned out to be 2.85 µM.

Consider `CCN(CC)C/C=C/C(=O)Nc1cc2c(N3CCCc4ccccc43)ncnc2cc1O[C@@H]1CCOC1`, for which the half-maximal inhibitory concentration (IC50) was 3.87 µM.

`COc1cc2ncnc(N3CCCc4ccccc43)c2cc1NC(=O)/C=C/CN1CCC(CO)CC1`: the IC50 worked out at 5.74 µM.

For `O=C(/C=C/CN1CCCCC1)Nc1cc2c(N3CCc4ccccc43)ncnc2cc1O[C@@H]1CCOC1`, the 50% inhibitory concentration (IC50) came to 1.89 µM. Against the preceding compound, the IC50 is about 3-fold lower.

`O=C(/C=C/CN1CCCC1)Nc1cc2c(N3CCCc4ccccc43)ncnc2cc1O[C@@H]1CCOC1` came in with an IC50 of 4.25 µM.

`CCN(CC)C/C=C/C(=O)Nc1cc2c(N3CCCc4ccccc43)ncnc2cc1OC` showed a half-inhibitory concentration (IC50) of 5.31 µM. This IC50 and that of the compound before are within 1.5-fold of each other.

For `COc1cc2ncnc(N3CCCc4ccccc43)c2cc1NC(=O)/C=C/CN1CCCC1`, it took 3.19 µM to reach half-maximal inhibition (IC50). This IC50 is about 1.7-fold lower than that of the compound before.

As for `CN1CCN(C/C=C/C(=O)Nc2cc3c(N4CCCc5ccccc54)ncnc3cc2O[C@@H]2CCOC2)CC1`, it took 7.18 µM to reach half-maximal inhibition (IC50).

Regarding `COc1cc2ncnc(N3CCc4ccccc43)c2cc1NC(=O)/C=C/CN1CCOCC1`, the IC50 is 8.45 µM.

`COc1cc2ncnc(N3CCCc4ccccc43)c2cc1NC(=O)/C=C/CN1CCCCC1` showed a 50% inhibitory concentration (IC50) of 3.93 µM.

On to `O=C(/C=C/CN1CCC(CO)CC1)Nc1cc2c(N3CCCc4ccccc43)ncnc2cc1O[C@@H]1CCOC1`, for which the IC50 was 4.96 µM.

For the next series, the system named is PC-3. The experiment in a line: Antiproliferative activity against human PC3 cells after 72 hrs by MTT assay. Format: functional, cell-based. To be noted: PC-3, 72 h. An outline of the steps:
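Cells grown in MEM with 10% FBS. About 4×10³ cells per well seeded and incubated 24 h at 37 °C, 5% CO₂. Compounds added at indicated final concentrations for 72 h. MTT at 5 µg/mL final for 4 h at 37 °C. Formazan dissolved in DMSO, absorbance read at 492 nm with 630 nm reference. Tested three times; IC50 is the mean of two determinations.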
(In general: Formazan colour is commonly taken as a measure of viable cells.)
With `O=C(/C=C/CN1CCC(CO)CC1)Nc1cc2c(N3CCc4ccccc43)ncnc2cc1O[C@@H]1CCOC1`, the IC50 was 3.31 µM.

`CCN(CC)C/C=C/C(=O)Nc1cc2c(N3CCc4ccccc43)ncnc2cc1O[C@@H]1CCOC1` registered an IC50 of 5.78 µM.

`COc1cc2ncnc(N3CCCc4ccccc43)c2cc1NC(=O)/C=C/C(C)C` registered an IC50 of 8.43 µM. This IC50 and that of the compound before are within 1.5-fold of each other.

In turn, `C/C=C/C(=O)Nc1cc2c(N3CCc4ccccc43)ncnc2cc1OC` returned a concentration for half-maximal inhibition (IC50) of 8.12 µM. The IC50 values of the last two compounds are within 1.5-fold of each other.

As for `CC/C=C/C(=O)Nc1cc2c(N3CCCc4ccccc43)ncnc2cc1O[C@@H]1CCOC1`, the 50% inhibitory concentration (IC50) came out at 14.3 µM.

`CCN(CC)C/C=C/C(=O)Nc1cc2c(N3CCc4ccccc43)ncnc2cc1OC` came in with a half-maximal inhibitory concentration (IC50) of 3.69 µM.

For `CN(C)C/C=C/C(=O)Nc1cc2c(N3CCCc4ccccc43)ncnc2cc1O[C@@H]1CCOC1`, half-maximal inhibition (IC50) required 4.17 µM.

On to `CCN(CC)C/C=C/C(=O)Nc1cc2c(N3CCCc4ccccc43)ncnc2cc1O[C@@H]1CCOC1`, for which the midpoint of inhibition, the IC50, lay at 4.27 µM.

As to `COc1cc2ncnc(N3CCCc4ccccc43)c2cc1NC(=O)/C=C/CN1CCC(CO)CC1`, half-maximal inhibition (IC50) required 7.15 µM.

Compound `O=C(/C=C/CN1CCCCC1)Nc1cc2c(N3CCc4ccccc43)ncnc2cc1O[C@@H]1CCOC1` returned an IC50 of 4.51 µM.

Consider `O=C(/C=C/CN1CCCC1)Nc1cc2c(N3CCCc4ccccc43)ncnc2cc1O[C@@H]1CCOC1`, for which the 50% inhibitory concentration (IC50) was found to be 5.78 µM.

`CCN(CC)C/C=C/C(=O)Nc1cc2c(N3CCCc4ccccc43)ncnc2cc1OC` had an IC50 of 6.89 µM.

Consider `COc1cc2ncnc(N3CCCc4ccccc43)c2cc1NC(=O)/C=C/CN1CCCC1`, for which half-maximal inhibition (IC50) was put at 1.74 µM.

`CN1CCN(C/C=C/C(=O)Nc2cc3c(N4CCCc5ccccc54)ncnc3cc2O[C@@H]2CCOC2)CC1` showed a half-maximal inhibitory concentration (IC50) of 9.45 µM.

`COc1cc2ncnc(N3CCc4ccccc43)c2cc1NC(=O)/C=C/CN1CCOCC1` displayed an IC50 of 8.29 µM.

Compound `COc1cc2ncnc(N3CCCc4ccccc43)c2cc1NC(=O)/C=C/CN1CCCCC1` had an IC50 of 5.78 µM.

As for `O=C(/C=C/CN1CCC(CO)CC1)Nc1cc2c(N3CCCc4ccccc43)ncnc2cc1O[C@@H]1CCOC1`, the IC50 was determined as 5.46 µM.
